What is called GI50 is the concentration that inhibits growth by half. A high value points to less potent growth inhibition. As usually defined, the IC50 is the concentration needed to halve the response being measured.

Here are results for three compounds from ChEMBL document CHEMBL2380293, “Design, synthesis, and biological evaluation of novel histone deacetylase 1 inhibitors through click chemistry” (Bioorg Med Chem Lett, 2013).

Test [1] deals with DU-145. Put plainly: Growth inhibition of human DU145 cells by MTT assay. The class given is functional. Background: Tetrazolium dyes change colour on reduction, which living cells bring about.
Test [2] deals with HeLa. Put plainly: Growth inhibition of human HeLa cells by MTT assay. The class given is functional.
Test [3] has as its system A549. Put plainly: Growth inhibition of human A549 cells by MTT assay. The class given is functional.
Test [4] deals with BGC-823. The test can be described thus: Growth inhibition of human BGC823 cells by MTT assay. The class given is functional.
In test [5] the test system is HUVEC. Put plainly: Growth inhibition of HUVEC by MTT assay. The class given is functional. The note with it: Homo sapiens.
Test [6] concerns the target T1, Histone deacetylase 7 (Homo sapiens) (UniProt Q8WUI4).
T1 sequence (whole entry): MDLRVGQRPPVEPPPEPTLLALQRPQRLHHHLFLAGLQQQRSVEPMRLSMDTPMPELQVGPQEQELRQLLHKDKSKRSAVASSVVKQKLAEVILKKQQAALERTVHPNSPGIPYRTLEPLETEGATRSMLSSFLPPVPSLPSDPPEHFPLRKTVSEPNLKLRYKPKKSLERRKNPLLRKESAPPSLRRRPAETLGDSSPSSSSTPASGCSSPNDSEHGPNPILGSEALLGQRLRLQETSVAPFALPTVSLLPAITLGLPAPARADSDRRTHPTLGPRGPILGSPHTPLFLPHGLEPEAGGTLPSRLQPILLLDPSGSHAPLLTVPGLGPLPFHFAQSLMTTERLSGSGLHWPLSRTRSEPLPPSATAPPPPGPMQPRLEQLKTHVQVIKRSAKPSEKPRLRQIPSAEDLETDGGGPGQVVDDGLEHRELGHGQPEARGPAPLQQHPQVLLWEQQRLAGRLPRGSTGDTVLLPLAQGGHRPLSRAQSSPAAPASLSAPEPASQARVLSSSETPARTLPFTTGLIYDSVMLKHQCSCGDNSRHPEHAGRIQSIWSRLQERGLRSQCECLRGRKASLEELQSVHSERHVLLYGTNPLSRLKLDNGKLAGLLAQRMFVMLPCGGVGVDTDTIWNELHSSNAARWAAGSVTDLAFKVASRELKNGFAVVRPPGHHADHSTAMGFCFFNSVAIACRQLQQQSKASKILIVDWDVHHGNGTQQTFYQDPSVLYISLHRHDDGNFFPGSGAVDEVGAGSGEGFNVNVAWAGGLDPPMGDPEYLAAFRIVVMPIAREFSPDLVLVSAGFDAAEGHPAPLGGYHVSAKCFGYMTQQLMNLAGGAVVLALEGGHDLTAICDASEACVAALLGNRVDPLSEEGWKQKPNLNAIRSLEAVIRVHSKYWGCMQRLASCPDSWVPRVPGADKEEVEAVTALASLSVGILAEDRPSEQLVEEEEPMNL
Put plainly: Inhibition of human recombinant HDAC7 at 10 uM incubated for 10 mins prior to substrate addition measured after 60 mins by spectrophotometric analysis. An outline of the steps: (§1)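 Enzyme IC50 values are means of three experiments, with SAHA run as the positive control. Absence of activity was judged at 10 μM.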

Test [7] concerns A-431. The test can be described thus: Growth inhibition of human A431 cells by MTT assay. The class given is functional.
Test [8] deals with T2, Histone deacetylase 1 (Homo sapiens, UniProt Q13547). The test can be described thus: Inhibition of human recombinant HDAC1 incubated for 10 mins prior to substrate addition measured after 60 mins by spectrophotometric analysis.
T2 sequence (Q13547 whole entry): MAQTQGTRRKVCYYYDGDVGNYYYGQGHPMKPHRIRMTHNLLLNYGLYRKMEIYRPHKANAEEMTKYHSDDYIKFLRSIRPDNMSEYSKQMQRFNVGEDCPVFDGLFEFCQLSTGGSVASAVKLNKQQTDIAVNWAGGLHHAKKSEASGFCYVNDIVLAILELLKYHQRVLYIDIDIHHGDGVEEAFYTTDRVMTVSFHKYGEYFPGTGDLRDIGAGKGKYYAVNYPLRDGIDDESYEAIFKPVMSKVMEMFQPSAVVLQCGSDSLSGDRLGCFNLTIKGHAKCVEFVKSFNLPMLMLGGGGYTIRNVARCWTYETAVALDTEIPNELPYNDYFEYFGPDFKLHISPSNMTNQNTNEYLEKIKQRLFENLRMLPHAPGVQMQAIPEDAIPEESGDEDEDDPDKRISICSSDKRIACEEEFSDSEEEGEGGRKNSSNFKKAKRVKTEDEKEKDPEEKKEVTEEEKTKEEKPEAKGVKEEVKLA
Test [9] relates to HT-1080. Put plainly: Growth inhibition of human HT1080 cells by MTT assay. Particulars: Homo sapiens, HT-1080. The class given is functional. An outline of the steps:
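MTT cell growth read-out, with SAHA as the positive control. GI50 values are means of three experiments. 10 μM was the concentration tested for scoring absence of activity.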

The target of test [10] is T2, Histone deacetylase 1. The test can be described thus: Inhibition of human recombinant HDAC1 at 10 uM incubated for 10 mins prior to substrate addition measured after 60 mins by spectrophotometric analysis. A digest of the protocol: as §1

Calls of active or inactive are those of the source. The calls are words filed in the database; no cut-off is given here.

On to `O=C(CCCCc1cn(Cc2cccc(-c3ccccc3)c2)nn1)NO`, for which the 50% growth inhibitory concentration (GI50) in test [1] was 1190 nM; in [2], 3850 nM; in test [3] it was 1470 nM; in test [4], 3050 nM; in test [5] it was 1130 nM; in test [7], 4650 nM. Further, the GI50 in test [9] worked out at 3140 nM. Also, in [6], the inhibition result was “inactive”. For the same compound, the IC50 in test [8] worked out at 58 nM.

For `O=C(CCCCc1cn(Cc2ccc(-c3ccccc3)cc2)nn1)NO`, the GI50 in [1] came out at 1210 nM; in test [2], 3720 nM; in [3], 2150 nM; in test [4], 1800 nM; in test [5] it was 5480 nM; in test [7], 2990 nM. The GI50 in test [9] was found to be 2690 nM. In addition, in test [6], the inhibition result is “inactive”. Further, the IC50 in test [8] worked out at 202 nM.

`O=C(CCCCc1cn(Cc2c(Br)cc(Br)cc2Br)nn1)NO`: the inhibition entry in test [10] and in [6] was “inactive” each time.
